Data on 71 compounds can be found in ChEMBL document CHEMBL4513216, “Probing the Open Global Health Chemical Diversity Library for Multistage-Active Starting Points for Next-Generation Antimalarials” (ACS Infect Dis, 2020).

The nature of this series: Toxicity liver stage against HepG2, at 10uM. Conditions: human, HepG2-A16-CD81EGFP cells; read-out: INHIBITION
The arrangement: test concentration 10 uM, cell line HepG2-A16-CD81EGFP. The class given is cell-based. The essentials: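 Uninfected HepG2-A16-CD81EGFP cells, 3 × 10^3 per well, 1536-well, plated on prespotted compound at 10 μM final, parasite-free screening media added to match infected plates; puromycin 10 μM positive, DMSO 0.5% negative; run in parallel with 48 h PbLuc assay at 37 °C, 5% CO2; viability by CellTiter-Glo luminescence, normalized to controls.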
As to `CC(=O)NC[C@H]1OC[C@@H](NC2CCC(F)(F)CC2)[C@@H]1O`, the cytotoxicity at 10 µM was -8.57%.

In the case of `COc1ccc2c(c1)nc1n2[C@@H](CNCc2cnn(C)c2)COC1`, the cytotoxicity at 10 µM is -6.8%.

On to `CC(=O)N1N=C(c2cccs2)OC1C(=O)Nc1ccc(C(C)C)cc1` (stereo unspecified), for which the cytotoxicity at 10 µM is -12.7%.

Regarding `CCN(CC)CCNC(=O)CCc1c(C)nn(-c2ccccc2Br)c1C`, the cytotoxicity at 10 µM came to 10.6%.

With `O=c1c(NCCOCCO)c(N2CCN(c3ccccc3)CC2)c1=O`, the cytotoxicity at 10 µM is -5.64%.

Take `Cn1cccc1CN(C(=O)Cc1cccs1)C1CC1`: the cytotoxicity at 10 µM was determined as 7.53%.

On to `CCc1ccc(C(=O)N2C[C@@H]3COC[C@@H](C(=O)NC)[C@@H]3C2)cc1`, for which the cytotoxicity at 10 µM was found to be 1.58%.

Take `Cc1cccc(C(=O)N2CCCn3cnc(CN4CCCC4=O)c3C2)n1`: the cytotoxicity at 10 µM stood at 15.7%.

In the case of `CCC(=O)N1CCC2(COCc3cnc(NCc4ccco4)nc32)C1` (stereo unspecified), the cytotoxicity at 10 µM was -12.9%.

For the compound `O=C(NCC1CCCO1)c1nc2c(s1)CCCN2C(=O)C1CC1` (stereo unspecified), the cytotoxicity at 10 µM is -0.464%.

For `NCC1Cn2nnc(-c3cccc(F)c3)c2CO1` (stereo unspecified), the cytotoxicity at 10 µM is -12.1%.

As to `Cc1cccc(CN2C[C@@H]3COC[C@]3(COc3ccc(C#N)cn3)C2)n1`, the cytotoxicity at 10 µM is -21.2%.

Turning to `O=C(O)Cn1nc(C2CC2)c2c(-c3ccc(F)cc3)ccnc21`, the cytotoxicity at 10 µM was -3.32%.

Take `c1cnc(-c2nn3c(CN4CCCCC4)nnc3s2)cn1`: the cytotoxicity at 10 µM was found to be 5.31%.

For `CCn1nc(C)c(CN(C)S(=O)(=O)c2cnn(C)c2)c1C`, the cytotoxicity at 10 µM turned out to be 5.62%.

With `Cc1ccc(C2CCCN(S(C)(=O)=O)C2)nc1` (stereo unspecified), the cytotoxicity at 10 µM was 2.32%.

On to `Cn1nc(C(=O)NC2(c3ccc(Cl)cc3)CCCC2)ccc1=O`, for which the cytotoxicity at 10 µM is -4.47%.

Regarding `COc1ccc(CNc2cc(-c3nc(C)no3)ccn2)c(OC)c1`, the cytotoxicity at 10 µM was determined as 9.07%.

Turning to `CC(C)c1nc(C(=O)N2CCc3ccccc3C2C(=O)O)cs1` (stereo unspecified), the cytotoxicity at 10 µM was determined as 9.63%.

Turning to `COc1ccc(CCC(=O)N2CCN(c3nc(C)ns3)CC2)cc1`, the cytotoxicity at 10 µM worked out at 6.26%.

In the case of `NC(=O)NC1CCN(Cc2ccccc2OCC(F)(F)F)CC1`, the cytotoxicity at 10 µM worked out at 0.451%.

Take `CCc1nnc2n1CCN(C(=O)c1cnc3c(cnn3C(C)C)c1)C2`: the cytotoxicity at 10 µM is -7.58%.

On to `COC(=O)CNC(=O)C(C(C)C)n1cnc2cc(F)c(F)cc21` (stereo unspecified), for which the cytotoxicity at 10 µM was determined as 2.76%.

For `CC(C)c1nc(C2CCCN(C(=O)CN3CCCNC3=O)C2)no1` (stereo unspecified), the cytotoxicity at 10 µM is -4.1%.

`COc1cccc(S(=O)(=O)NC(=O)c2c(C)noc2C(C)C)c1`: the cytotoxicity at 10 µM is -6.83%.

On to `FC(F)CN1CCC(NCCc2ccc(-n3cccn3)cc2)CC1`, for which the cytotoxicity at 10 µM is 14.5%.

In the case of `Cc1nnc2n1CCN(C(=O)C(OC1CCCC1)c1ccccc1)C2` (stereo unspecified), the cytotoxicity at 10 µM was determined as 5.87%.

For the compound `CC(C)(C)OC(=O)N1CCCN(c2nnc(C3CC3)s2)CC1`, the cytotoxicity at 10 µM was 8.05%.

As for `CS(=O)(=O)N1CCN(CC(=O)Nc2cccc(Cl)c2)CC1`, the cytotoxicity at 10 µM is -50.8%.

On to `O=S(=O)(NC1CCCCC12OCCO2)c1cc(F)cc(F)c1` (stereo unspecified), for which the cytotoxicity at 10 µM is -3.55%.

For the compound `CC(C)Cc1nc(CS(=O)(=O)c2ccccc2)no1`, the cytotoxicity at 10 µM amounted to 9.52%.

For `CC(C)CSCCCNC(=O)C1CCOCC1`, the cytotoxicity at 10 µM is -3.65%.

For the compound `Cc1sc(CN)nc1-c1ccccc1`, the cytotoxicity at 10 µM was -2.85%.

For the compound `COc1ccc(NC(=O)c2ccc[nH]2)c(N2CCN(C(C)=O)CC2)n1`, the cytotoxicity at 10 µM is -11.2%.

`O=C(NCCc1ccccn1)NC1CCN(c2ncccn2)CC1`: the cytotoxicity at 10 µM is -16.3%.

For `Cc1ccc(N2C[C@H]3OCC[C@H]3[C@H](C(=O)NC3CCC3)C2)nn1`, the cytotoxicity at 10 µM is -69.9%.

`COc1cc(N2CC[C@H](O)[C@@H]2Cc2cccnc2)ncn1`: the cytotoxicity at 10 µM is -71.8%.

Turning to `Cc1cccc(C(Nc2nccc(C)n2)C2CC2)n1` (stereo unspecified), the cytotoxicity at 10 µM is -2.67%.

Turning to `CC(C)CCN1CCCC(Cn2cc(CCO)nn2)C1` (stereo unspecified), the cytotoxicity at 10 µM is -6.02%.

In the case of `OC[C@H]1CN(Cc2c(Cl)cncc2Cl)C[C@H]1CN1CCCC1`, the cytotoxicity at 10 µM is -127%.

`CCCN1CCC(CC(=O)N2CCC(C(O)c3nccn3C)CC2)CC1` (stereo unspecified): the cytotoxicity at 10 µM was -1.13%.

With `Cc1cc(CN2CCC(CNC(=O)c3noc4c3CCCC4)C2)[nH]n1` (stereo unspecified), the cytotoxicity at 10 µM was -142%.

`Cc1cccc2cc(CN3CCC(N4CCOCC4)CC3)c(=O)[nH]c12`: the cytotoxicity at 10 µM was -12%.

In the case of `Cc1nn2c(NCC(N)=O)cc(-c3ccccc3)nc2c1C`, the cytotoxicity at 10 µM was -10.5%.

`CC(C)(C(=O)NCC1CCN(Cc2cccnc2)C1)c1ccccc1` (stereo unspecified): the cytotoxicity at 10 µM is -1.66%.

Take `CCN1CC(C(=O)N2CCN(CCn3cccc3)CC2)CCC1=O` (stereo unspecified): the cytotoxicity at 10 µM is 1.87%.

In the case of `Cc1nc(CCCNC(=O)[C@H]2CNC[C@@H](C(=O)N3CCCC3)C2)sc1C`, the cytotoxicity at 10 µM was -132%.

With `Cc1ccc(C2(CN(C)Cc3sccc3C)CCNCC2)nc1`, the cytotoxicity at 10 µM was 8.15%.

Regarding `CCCc1cc(N2CCC(NCC3(O)CCCCC3)CC2)nc(C)n1`, the cytotoxicity at 10 µM was -2.48%.

On to `CC[C@@]1(O)CCN(C(=O)CN(C)Cc2ccc(F)cc2)C[C@H]1O`, for which the cytotoxicity at 10 µM turned out to be 3.38%.

Consider `COc1cccc2c1OCC(Cc1ccc(N)nc1C)C2` (stereo unspecified), for which the cytotoxicity at 10 µM is 3.29%.

Consider `CCc1nnc(CNC(=O)CCC2CCCCN2C)s1` (stereo unspecified), for which the cytotoxicity at 10 µM is -147%.

With `O=C(CC1CCc2ccccc21)N1CCC(O)(c2cccnc2)CC1` (stereo unspecified), the cytotoxicity at 10 µM stood at 7.19%.

Consider `Cc1cnn(CCNCc2ccc(C#N)cc2)c1`, for which the cytotoxicity at 10 µM was -10.7%.

`Cc1nc(CN2CCN(C(C)c3nc(C(C)C)no3)CC2)oc1C` (stereo unspecified): the cytotoxicity at 10 µM is -9.16%.

Take `Cc1cc2n(n1)CC(CNCc1ccc(-n3cccn3)cc1)CN2` (stereo unspecified): the cytotoxicity at 10 µM was -2.95%.

`O=C1COc2ccc(C(=O)NS(=O)(=O)c3ccc(F)cc3F)cc2N1`: the cytotoxicity at 10 µM is -4.72%.

For `CC(C)C(=O)NC1CCN(Cc2cccc3c2OCCO3)CC1`, the cytotoxicity at 10 µM was -0.818%.

With `CCC(C)NC(=O)NCCCn1nc2ccccn2c1=O` (stereo unspecified), the cytotoxicity at 10 µM was -8.08%.

For `N#Cc1ccccc1OCCN1CCCCC1Cn1cncn1` (stereo unspecified), the cytotoxicity at 10 µM is -6.04%.

As for `Cc1nc[nH]c1CN(Cc1ccccc1)C1CC(C)(C)NC(C)(C)C1`, the cytotoxicity at 10 µM came out at 0.968%.

`Cc1nc(CN2CCCC3(CCN(c4cnn(C)c4)C3=O)C2)cs1` (stereo unspecified): the cytotoxicity at 10 µM was found to be 3.16%.

As for `CC1c2ncc(CNC(=O)C3CC3)n2CCN1Cc1ccncc1` (stereo unspecified), the cytotoxicity at 10 µM was -5.72%.

As to `c1coc(CN2CCO[C@H]3[C@@H](OCC4CC4)CC[C@@H]32)c1`, the cytotoxicity at 10 µM was found to be 6.68%.

On to `CCOCC1c2c(cnn2CC2CC2)CCN1C(=O)c1ccncn1` (stereo unspecified), for which the cytotoxicity at 10 µM is -118%.

With `CC(C)CN1CCN(C)C2(CCN(Cc3ccsc3)CC2)C1=O`, the cytotoxicity at 10 µM is 4.08%.

Turning to `CC(C)N1Cc2c(C(=O)N3CCOCC3)nn(C)c2C1`, the cytotoxicity at 10 µM was 0.0756%.

Take `CC(C)CN1CCC2(CC1)CC(NS(C)(=O)=O)c1ccccc1O2` (stereo unspecified): the cytotoxicity at 10 µM is -4.44%.

For `N#Cc1ccccc1CN1C[C@H]2CC[C@@H](C1)N(Cc1cscn1)C2=O`, the cytotoxicity at 10 µM was -8.42%.

As to `O=C(CCN1C[C@@H]2CC[C@H]1CN(c1ncccn1)C2)NCc1ccco1`, the cytotoxicity at 10 µM is -1.18%.

Turning to `COc1nccnc1N1C[C@H]2CC[C@@H](C1)N(CC=C(C)C)C2=O`, the cytotoxicity at 10 µM was 1.76%.
